# Measurements from ChEMBL document CHEMBL1138711, “1,2,3,4-Tetrahydroquinoline-containing alphaVbeta3 integrin antagonists with enhanced oral bioavailability” (Bioorg Med Chem Lett, 2004).
# How the values were obtained:
# [1] = Oral bioavailability in rat; format: ADME, organism-based; conditions: in vivo
# Outline: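 Rats dosed orally at 10 mg/kg (N = 4) and intravenously at 2 mg/kg (N = 4) unless otherwise noted. The oral vehicle was D5W (5% dextrose) adjusted to pH 2 with 0.1 N HCl. Plasma drug levels were measured by LC/MS, and bioavailability was derived by comparing oral with intravenous exposure.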
# [2] = biological target: Integrin alpha-V/beta-5 (Homo sapiens, UniProt P06756+P18084); test: Inhibitory concentration for human vitronectin binding to immobilized alphaV-beta5 integrin; format: protein-complex assay
# [3] = biological target: Integrin alpha-IIb/beta-3 (Homo sapiens, UniProt P05106+P08514); test: Inhibitory concentration for biotinylated fibrinogen binding to immobilized alpha IIb beta-3 integrin; format: protein-complex assay
# [4] = biological target: Integrin alpha-V/beta-3 (Homo sapiens, UniProt P05106+P06756); test: Inhibitory concentration for human vitronectin binding to immobilized alphaV-beta3 integrin; format: protein-complex assay
# [5] = Plasma half-life when administered perorally at 30 mg/kg dose; format: ADME, organism-based; parameters: dose 30 mg/kg, route oral; conditions: rat, po
# [6] = Maximum plasma concentration when administered perorally at 30 mg/kg dose; format: ADME, organism-based; parameters: dose 30 mg/kg, route oral; conditions: rat, po
# [7] = Time to reach maximum plasma concentration when administered perorally at 15 mg/kg dose in rat; format: ADME, organism-based; parameters: dose 15 mg/kg, route oral; conditions: po
# [8] = Maximum plasma concentration when administered perorally at 15 mg/kg dose in rat; format: ADME, organism-based; parameters: dose 15 mg/kg, route oral; conditions: po
# [9] = Plasma half-life when administered perorally at 10 mg/kg dose; conditions: rat, in vivo, po
# Integrin alpha-V/beta-3, sequence (P05106 27-788 limits assumed): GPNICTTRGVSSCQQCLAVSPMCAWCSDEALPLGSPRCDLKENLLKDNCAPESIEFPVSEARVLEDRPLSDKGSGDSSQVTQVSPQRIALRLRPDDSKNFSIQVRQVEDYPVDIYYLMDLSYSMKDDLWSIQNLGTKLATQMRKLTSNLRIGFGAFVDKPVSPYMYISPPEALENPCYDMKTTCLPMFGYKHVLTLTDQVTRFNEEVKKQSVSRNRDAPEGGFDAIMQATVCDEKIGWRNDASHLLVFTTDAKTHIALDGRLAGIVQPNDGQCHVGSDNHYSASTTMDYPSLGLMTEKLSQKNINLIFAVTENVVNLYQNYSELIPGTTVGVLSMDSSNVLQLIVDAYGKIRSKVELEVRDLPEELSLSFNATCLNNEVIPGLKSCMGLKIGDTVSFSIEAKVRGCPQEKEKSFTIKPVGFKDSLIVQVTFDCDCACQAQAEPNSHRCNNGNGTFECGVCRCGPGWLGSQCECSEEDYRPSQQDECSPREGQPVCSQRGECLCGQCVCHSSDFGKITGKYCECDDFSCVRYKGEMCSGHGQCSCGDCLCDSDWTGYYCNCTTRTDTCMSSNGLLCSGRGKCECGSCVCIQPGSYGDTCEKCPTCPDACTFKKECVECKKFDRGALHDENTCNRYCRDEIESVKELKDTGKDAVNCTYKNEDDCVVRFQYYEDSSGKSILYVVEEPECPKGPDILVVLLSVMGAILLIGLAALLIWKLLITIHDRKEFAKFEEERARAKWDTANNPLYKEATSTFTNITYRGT
# Integrin alpha-V/beta-3, sequence (P06756 31-889 limits assumed): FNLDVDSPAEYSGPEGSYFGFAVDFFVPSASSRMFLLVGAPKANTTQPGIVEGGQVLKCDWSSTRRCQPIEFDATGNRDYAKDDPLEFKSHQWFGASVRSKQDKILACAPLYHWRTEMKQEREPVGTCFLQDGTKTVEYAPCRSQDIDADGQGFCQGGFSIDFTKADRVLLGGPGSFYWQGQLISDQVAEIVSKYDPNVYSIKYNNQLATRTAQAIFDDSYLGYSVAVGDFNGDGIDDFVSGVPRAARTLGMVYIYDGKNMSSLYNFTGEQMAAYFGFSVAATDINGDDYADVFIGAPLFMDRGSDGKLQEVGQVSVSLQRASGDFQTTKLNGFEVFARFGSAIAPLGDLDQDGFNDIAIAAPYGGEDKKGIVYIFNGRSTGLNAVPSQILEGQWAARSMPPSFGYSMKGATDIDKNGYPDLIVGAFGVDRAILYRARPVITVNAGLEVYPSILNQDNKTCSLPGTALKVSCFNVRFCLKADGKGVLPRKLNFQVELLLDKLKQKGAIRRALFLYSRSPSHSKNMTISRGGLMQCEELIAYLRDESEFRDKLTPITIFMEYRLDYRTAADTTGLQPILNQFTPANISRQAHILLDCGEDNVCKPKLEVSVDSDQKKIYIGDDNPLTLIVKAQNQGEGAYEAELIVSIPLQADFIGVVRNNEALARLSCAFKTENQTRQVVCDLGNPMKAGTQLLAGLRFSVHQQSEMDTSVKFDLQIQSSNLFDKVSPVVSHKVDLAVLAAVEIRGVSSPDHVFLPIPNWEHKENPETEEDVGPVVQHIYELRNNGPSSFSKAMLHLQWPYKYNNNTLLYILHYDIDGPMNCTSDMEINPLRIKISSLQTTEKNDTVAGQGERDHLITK
# Integrin alpha-V/beta-3, sequence (P06756 891-1048 limits assumed): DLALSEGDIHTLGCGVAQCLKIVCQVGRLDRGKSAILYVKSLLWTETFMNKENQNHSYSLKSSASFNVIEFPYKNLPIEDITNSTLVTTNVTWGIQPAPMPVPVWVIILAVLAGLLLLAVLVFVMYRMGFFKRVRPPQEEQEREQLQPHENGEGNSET
# Integrin alpha-IIb/beta-3, sequence (P05106 27-788 limits assumed): as the sequence (P05106 27-788 limits assumed) above
# Integrin alpha-IIb/beta-3, sequence (P08514 32-887 limits assumed): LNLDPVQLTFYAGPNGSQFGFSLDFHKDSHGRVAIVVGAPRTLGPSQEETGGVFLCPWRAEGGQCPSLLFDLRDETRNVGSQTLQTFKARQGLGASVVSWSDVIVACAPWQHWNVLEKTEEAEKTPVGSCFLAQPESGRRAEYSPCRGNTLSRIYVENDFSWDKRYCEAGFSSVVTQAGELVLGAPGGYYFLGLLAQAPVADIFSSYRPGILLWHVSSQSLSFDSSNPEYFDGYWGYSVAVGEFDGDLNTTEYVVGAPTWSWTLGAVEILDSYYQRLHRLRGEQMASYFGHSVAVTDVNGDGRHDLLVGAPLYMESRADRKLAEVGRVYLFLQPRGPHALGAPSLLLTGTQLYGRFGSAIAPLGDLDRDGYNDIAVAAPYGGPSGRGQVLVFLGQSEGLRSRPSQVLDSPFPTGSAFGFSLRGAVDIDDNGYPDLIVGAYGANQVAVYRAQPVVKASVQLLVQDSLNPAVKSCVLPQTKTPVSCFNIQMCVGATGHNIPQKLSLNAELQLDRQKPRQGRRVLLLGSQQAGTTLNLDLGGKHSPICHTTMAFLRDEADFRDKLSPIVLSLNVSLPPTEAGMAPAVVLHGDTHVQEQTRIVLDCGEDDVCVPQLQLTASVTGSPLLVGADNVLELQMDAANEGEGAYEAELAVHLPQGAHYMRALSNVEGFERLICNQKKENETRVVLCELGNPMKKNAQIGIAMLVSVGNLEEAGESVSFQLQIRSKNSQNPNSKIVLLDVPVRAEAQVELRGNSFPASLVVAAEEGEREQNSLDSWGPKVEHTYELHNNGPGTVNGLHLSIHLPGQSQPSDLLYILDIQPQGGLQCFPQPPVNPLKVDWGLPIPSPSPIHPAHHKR
# Integrin alpha-IIb/beta-3, sequence (P08514 891-1039 limits assumed): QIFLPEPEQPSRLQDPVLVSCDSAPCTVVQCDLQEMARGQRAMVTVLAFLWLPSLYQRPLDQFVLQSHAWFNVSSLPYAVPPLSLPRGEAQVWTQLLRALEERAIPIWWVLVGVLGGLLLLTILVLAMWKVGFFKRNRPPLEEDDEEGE
# Integrin alpha-V/beta-5, sequence (P06756 31-889 limits assumed): as the sequence (P06756 31-889 limits assumed) above
# Integrin alpha-V/beta-5, sequence (P06756 891-1048 limits assumed): as the sequence (P06756 891-1048 limits assumed) above
# Integrin alpha-V/beta-5, sequence (P18084 24-799 limits assumed): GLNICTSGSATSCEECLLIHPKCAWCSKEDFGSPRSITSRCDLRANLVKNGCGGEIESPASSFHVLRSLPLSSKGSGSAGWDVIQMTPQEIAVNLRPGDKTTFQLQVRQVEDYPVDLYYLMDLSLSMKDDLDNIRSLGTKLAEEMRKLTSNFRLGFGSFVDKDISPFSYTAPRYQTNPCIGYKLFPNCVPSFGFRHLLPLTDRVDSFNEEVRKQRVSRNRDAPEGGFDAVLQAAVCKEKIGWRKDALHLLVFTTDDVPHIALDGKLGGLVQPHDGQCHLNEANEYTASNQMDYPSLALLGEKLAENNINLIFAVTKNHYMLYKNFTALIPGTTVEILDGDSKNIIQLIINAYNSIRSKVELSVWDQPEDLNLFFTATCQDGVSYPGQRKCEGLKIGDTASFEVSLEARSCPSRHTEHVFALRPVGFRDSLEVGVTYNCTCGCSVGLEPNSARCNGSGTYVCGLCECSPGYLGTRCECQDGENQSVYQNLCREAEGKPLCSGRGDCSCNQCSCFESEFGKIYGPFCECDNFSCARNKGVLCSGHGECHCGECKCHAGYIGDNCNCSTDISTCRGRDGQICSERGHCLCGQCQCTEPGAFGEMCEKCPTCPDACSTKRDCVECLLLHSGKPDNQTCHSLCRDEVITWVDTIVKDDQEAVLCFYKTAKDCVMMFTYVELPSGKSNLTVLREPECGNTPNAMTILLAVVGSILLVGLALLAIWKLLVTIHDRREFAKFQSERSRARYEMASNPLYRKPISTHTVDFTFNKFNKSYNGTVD
Compound,bioavailability [1] [%],IC50 [2] [nM],IC50 [3] [nM],IC50 [4] [nM],half-life [5] [h],Cmax ([6]; plasma) [nM],F [1] [%],Tmax [7] [h],Cmax [8] [nM],Cmax ([6]; in vivo) [nM],T1/2 [9] [h]
O=C(O)C[C@H](c1cnc2ccccc2c1)C1CCN(C(=O)CCCc2ccc3c(n2)NCCC3)CC1,1,36,870,0.5,–,–,–,–,–,–,–
O=C(O)C[C@@H](CC1CCN(C(=O)CCc2ccc3c(n2)NCCC3)CC1)c1cnc2ccccc2c1,4,2.2,1100,0.8,3,500,–,–,–,–,–
O=C(O)C[C@H](NC(=O)C1CCN(C(=O)CCc2ccc3c(n2)NCCC3)CC1)c1cnc2ccccc2c1,–,270,2900,2.6,–,–,–,–,–,–,–
O=C(O)C[C@H](NC(=O)C1CCN(C(=O)CCCNC2=NCCN2)CC1)c1cnc2ccccc2c1,4,470,170,3.6,7,800,–,–,–,–,–
O=C(O)C[C@@H]1Cc2ccc(OCCCNc3ccccn3)cc2Cc2ccccc21,–,2.9,1200,4,–,–,–,–,–,–,–
O=C(O)C[C@@H](C1CCN(C(=O)CCCc2ccc3c(n2)NCCC3)CC1)C1CNc2ccccc2C1 (mixture of isomers),–,260,15000,3.7,–,–,100,–,–,–,–
O=C(O)CC(CC1CCN(C(=O)CCc2ccc3c(n2)NCCC3)CC1)C1CNc2ccccc2C1 (racemic),–,–,14000,–,–,–,–,2,21000,–,–
CN1CC(C(CC(=O)O)CC2CCN(C(=O)CCc3ccc4c(n3)NCCC4)CC2)Cc2ccccc21 (racemic),–,180,> 50000,49,–,–,–,–,–,–,–
"O=C(O)C[C@@H](C1CCN(C(=O)CCCc2ccc3c(n2)NCCC3)CC1)C1CNc2ccccc2C1 (single isomer, unassigned; isomer b)",–,2500,> 50000,70,–,–,–,–,–,–,–
"O=C(O)C[C@@H](C1CCN(C(=O)CCCc2ccc3c(n2)NCCC3)CC1)C1CNc2ccccc2C1 (single isomer, unassigned; isomer d)",–,160,17000,5.4,–,–,52,–,–,58000,1
O=C(O)C[C@@H](CC1CCN(C(=O)CCc2ccc3c(n2)NCCC3)CC1)c1cnc2c(c1)CCCC2 (stereo in doubt; 28),–,11,3000,1.6,–,–,0,–,–,–,–
COc1ccc([C@@H](CC(=O)O)CC2CCN(C(=O)CCc3ccc4c(n3)NCCC4)CC2)cn1 (stereo in doubt; 34),–,2.7,6100,0.7,–,–,8,–,–,900,–
COc1ccc([C@@H](CC(=O)O)CC2CCN(C(=O)CCc3ccc4c(n3)NCCC4)CC2)cn1 (stereo in doubt; form 1),–,3.1,1800,0.4,2,–,2,–,–,100,–
O=C(O)C[C@@H](C1CCN(C(=O)CCCc2ccc3c(n2)NCCC3)CC1)C1CNc2ccccc2C1 (stereo in doubt; form 1),–,44,13000,1.6,2,–,46,–,–,8000,–
O=C(O)C[C@@H](CC1CCN(C(=O)CCc2ccc3c(n2)NCCC3)CC1)c1cnc2c(c1)CCCC2 (stereo in doubt; form 1),–,1000,> 50000,26,–,–,–,–,–,–,–
COc1ccc([C@@H](CC(=O)O)CC2CCN(C(=O)CCc3ccc4c(n3)NCCC4)CC2)cn1 (stereo in doubt; form 2),–,98,> 50000,16,–,–,–,–,–,–,–
O=C(O)C[C@@H](C1CCN(C(=O)CCCc2ccc3c(n2)NCCC3)CC1)C1CNc2ccccc2C1 (stereo in doubt; form 2),–,1500,> 50000,100,–,–,–,–,–,–,–
O=C(O)C[C@@H](CC1CCN(C(=O)CCc2ccc3c(n2)NCCC3)CC1)c1cnc2c(c1)CCCC2 (stereo in doubt; form 4),–,2200,> 50000,52,–,–,–,–,–,–,–
